From ChEMBL document CHEMBL1145984 (J Med Chem, 2003)

Target: T1, Aminopeptidase N (Sus scrofa, UniProt P15145)
T1 sequence (P15145 whole entry): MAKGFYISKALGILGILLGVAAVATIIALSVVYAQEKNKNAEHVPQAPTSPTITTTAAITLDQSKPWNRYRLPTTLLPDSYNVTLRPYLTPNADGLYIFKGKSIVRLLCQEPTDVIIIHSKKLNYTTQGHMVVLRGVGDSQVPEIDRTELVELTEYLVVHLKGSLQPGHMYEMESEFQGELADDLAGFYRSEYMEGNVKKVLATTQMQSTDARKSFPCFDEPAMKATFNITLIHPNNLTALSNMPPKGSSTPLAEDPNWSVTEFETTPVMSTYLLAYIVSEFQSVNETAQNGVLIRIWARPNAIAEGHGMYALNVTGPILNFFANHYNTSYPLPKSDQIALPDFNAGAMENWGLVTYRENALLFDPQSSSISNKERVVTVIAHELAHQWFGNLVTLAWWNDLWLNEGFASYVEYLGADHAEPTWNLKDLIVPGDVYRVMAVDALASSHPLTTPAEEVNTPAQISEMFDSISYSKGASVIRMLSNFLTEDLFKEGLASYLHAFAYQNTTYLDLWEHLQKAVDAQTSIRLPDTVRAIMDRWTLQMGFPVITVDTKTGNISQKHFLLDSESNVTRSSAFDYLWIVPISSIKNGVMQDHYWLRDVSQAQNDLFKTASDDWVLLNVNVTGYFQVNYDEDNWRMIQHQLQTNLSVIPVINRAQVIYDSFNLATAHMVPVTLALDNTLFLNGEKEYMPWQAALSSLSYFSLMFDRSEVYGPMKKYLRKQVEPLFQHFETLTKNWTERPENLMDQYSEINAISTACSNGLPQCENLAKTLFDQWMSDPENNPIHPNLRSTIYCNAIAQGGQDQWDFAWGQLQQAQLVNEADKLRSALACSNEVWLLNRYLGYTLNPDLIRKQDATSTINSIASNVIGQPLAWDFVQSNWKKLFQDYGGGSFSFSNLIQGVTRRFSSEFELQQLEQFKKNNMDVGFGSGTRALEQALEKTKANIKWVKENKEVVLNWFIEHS
Assay: Binding affinity towards aminopeptidase N (APN) from pig kidney
Procedure, shortened: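 Porcine kidney APN (lyophilized, diluted in 50 mM potassium phosphate pH 7.2; 4 µg/mL final), inhibitor preincubated 60 min at room temperature, inhibitor solutions adjusted to pH 7.5. L-leucine p-nitroanilide 0.05–0.6 mM final starts reaction; A405 followed 10 min at 25 °C. Ki from Lineweaver-Burk plots of initial linear velocities, 3–4 inhibitor concentrations, each measured twice.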

| SMILES | Ki [µM] |
| --- | --- |
| CC(C)CC(CP(=O)(O)C(N)CCc1ccccc1)C(=O)O (stereo unspecified) | 1.01 |
| CC(C)CC(N)P(=O)(O)CCC(=O)O (stereo unspecified) | 1.41 |
| NC(CCc1ccccc1)P(=O)(O)CC(Cc1ccc(O)cc1)C(=O)O (stereo unspecified) | 0.036 |
| NC(CCc1ccccc1)P(=O)(O)CC(Cc1ccccc1)C(=O)O (stereo unspecified) | 0.276 |
| CC(C)CC(CP(=O)(O)C(N)CC(C)C)C(=O)O (stereo in doubt; 27) | 1.02 |
| CC(C)CC(N)P(=O)(O)O (stereo unspecified) | 55 |
